Laboratory results: ChEMBL document CHEMBL1123549, “Detection of N-acetyl-p-benzoquinone imine produced during the hydrolysis of the model phenacetin metabolite N-(pivaloyloxy)phenacetin” (J Med Chem, 1986)

Columns and labels:
Type in all cases: ADME
[1] = Pseudo-first-order rate constant for the decomposition of compound at 25 degree C in presence of KOAc/HCl at pH 5.64; details: buffer
How it was run: (§1)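 Hydrolysis followed by UV absorbance (repetitive scans; traces at 266.5 and 245 nm) at 25.0 ± 0.1 °C in 5 vol % CH3CN-H2O, ionic strength 0.50 M (KCl). Media were HCl solutions, or acetate or phosphate buffers at 0.01 M total buffer. Meter pH was corrected by subtracting 0.05. Rate constants came from fitting absorbance vs. time to a first-order or two-consecutive-first-order equation.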

[2] = Pseudo-first-order rate constant for the decomposition of compound at 25 degree C in presence of HCl at pH 1.00; Too fast to measure by conventional methods; details: buffer; how it was run: as §1
[3] = Pseudo-first-order rate constant for the decomposition of compound at 25 degree C in presence of K2HPO4/[…]/HCl at pH 5.75; details: buffer; how it was run: as §1
[4] = Pseudo-first-order rate constant for the decomposition of compound at 25 degree C in presence of K2HPO4/[…]/HCl at pH 6.77; details: buffer; how it was run: as §1
[5] = (§2) Pseudo-first-order rate constant for the decomposition of compound at 25 degree C in presence of HCl at pH 2.00; details: buffer; how it was run: as §1
[6] = Pseudo-first-order rate constant for the decomposition of compound at 25 degree C in presence of KOAc/HCl at pH 4.60; details: buffer, pH 4.6; how it was run: as §1
[7] = (§3) Pseudo-first-order rate constant for the decomposition of compound at 25 degree C in presence of HCl at pH 1.00; details: buffer; how it was run: as §1
[8] = Pseudo-first-order rate constant for the decomposition of compound at 25 degree C in presence of K2HPO4/[…]/HCl at pH 7.55; details: buffer; how it was run: as §1
[9] = as §2; details: buffer; remark: listed apart in the source
How it was run: (§4)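 Hydrolysis run in 5 vol % CH3CN-H2O, ionic strength 0.50 M (KCl), HCl solution, (25.0 ± 0.1) °C. pH meter readings corrected as pH = reading − 0.05, calibrated on standardized HCl. Progress followed by repetitive UV absorbance scans. Absorbance vs. time at 266.5 and 245 nm fit by least squares to the rate equation for two consecutive first-order processes, giving pseudo-first-order rate constants.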

[10] = Pseudo-first-order rate constant for the decomposition of compound at 25 degree C in presence of HCl at pH 2.00; Too fast to measure by conventional methods; details: buffer; how it was run: as §1
[11] = Pseudo-first-order rate constant for the decomposition of compound at 25 degree C in presence of HCl at pH 3.02; details: buffer; how it was run: as §1
[12] = as §3; details: buffer; how it was run: as §4; remark: listed apart in the source
[13] = Pseudo-first-order rate constant for the decomposition of compound at 25 degree C in presence of KOAc/HCl at pH 3.71; details: buffer; how it was run: as §1
[14] = Pseudo-first-order rate constant for the decomposition of compound at 25 degree C in presence of HCl at pH 2.31; details: buffer; how it was run: as §4
[15] = Pseudo-first-order rate constant for the decomposition of compound at 25 degree C in presence of HCl at pH 1.59; details: buffer; how it was run: as §4
[16] = Pseudo-first-order rate constant for the decomposition of compound at 25 degree C in presence of HCl at pH 1.30; details: buffer, pH 1.3; how it was run: as §4
[17] = Pseudo-first-order rate constant for the decomposition of compound at 25 degree C in presence of HCl at pH 2.62; details: buffer; how it was run: as §4

Q: For `CCOc1ccc(N(OC(=O)C(C)(C)C)C(C)=O)cc1`, which k0 [1] is on record?
A: 0.0224 s⁻¹

Q: What about the “k'” value [1] of the same molecule?
A: 0.000394 s⁻¹

Q: What about the “k''” value [1] of the same molecule?
A: 0.00261 s⁻¹

Q: And the “k'” value [2]?
A: Too fast to measure by conventional methods

Q: And the k0 [3]?
A: 0.0226 s⁻¹

Q: What about the “k'” value [3] of the same molecule?
A: 0.000303 s⁻¹

Q: And the “k''” value [3]?
A: 0.00287 s⁻¹

Q: And the k0 [4]?
A: 0.0219 s⁻¹

Q: And the “k'” value [4]?
A: 0.0000512 s⁻¹

Q: What about the k0 [5] of the same molecule?
A: 0.0252 s⁻¹

Q: What about the k0 [6] of the same molecule?
A: 0.0263 s⁻¹

Q: And the “k'” value [6]?
A: 0.0037 s⁻¹

Q: And the “k''” value [6]?
A: 0.000642 s⁻¹

Q: And the k0 [7]?
A: 0.0271 s⁻¹

Q: And the k0 [8]?
A: 0.0214 s⁻¹

Q: What about the “k'” value [8] of the same molecule?
A: 0.0000288 s⁻¹

Q: And the “k''” value [9]?
A: 0.000996 s⁻¹

Q: And the “k'” value [10]?
A: Too fast to measure by conventional methods

Q: And the k0 [11]?
A: 0.0205 s⁻¹

Q: What about the “k'” value [11] of the same molecule?
A: 0.155 s⁻¹

Q: And the “k''” value [11]?
A: 0.000476 s⁻¹

Q: What about the “k''” value [12] of the same molecule?
A: 0.00606 s⁻¹

Q: What about the k0 [13] of the same molecule?
A: 0.0246 s⁻¹

Q: What about the “k'” value [13] of the same molecule?
A: 0.0246 s⁻¹

Q: And the “k''” value [13]?
A: 0.000471 s⁻¹

Q: Which results are given for `CC(=O)N=C1C=CC(=O)C=C1`?
A: k'' [14]: 0.000703 s⁻¹; k'' [15]: 0.0019 s⁻¹; k'' [16]: 0.0034 s⁻¹; k'' [17]: 0.000575 s⁻¹; k'' [9]: 0.000977 s⁻¹; k'' [12]: 0.00639 s⁻¹
